The results in this text go back to paper PMC10288510 (Journal of the American Chemical Society, 2023).

The nature of data set [1]: CF assay: cargo dose-response with COSAN 2 as carrier. In kind it is in vitro ADME. The settings on record: for transport of cargo by COSAN 2 (in words): EYPC⊃CF liposomes, 4 μM COSAN 2, pH 7.4; for Et (transport efficiency = Ymax (pEC50)/f, f = 41.8): EYPC vesicles, 4 μM COSAN 2, n.a = no detectable activity, 10% error (SD).
A short description of data set [2]: CF assay: carrier-mediated heptaarginine. It is filed as in vitro ADME. The settings on record: EYPC⊃CF LUVs, 1 μM Trp-Arg7, pEC50 from EC50 in mM, 10% error (SD). In outline: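 Egg-yolk phosphatidylcholine LUVs (4 μM phospholipid) loaded with self-quenched carboxyfluorescein; efflux read as dequenching (λex 492 nm, λem 517 nm) over time. Carrier added at t = 50 s, Trp-Arg7 (1 μM) at 100 s, Triton X-100 lysis at 600 s for normalisation. Kinetics run across carrier concentrations; normalised traces converted to dose–response curves; Hill fit gives Ymax, EC50 and Ea.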

Peptide text beside a SMILES is read from it.

Regarding `CC(C)C[C@H](NC(=O)[C@@H](NC(=O)[C@@H](N)Cc1ccc(O)cc1)[C@@H](C)O)C(=O)N[C@H](C(=O)N[C@H](C(=O)N[C@@H](CCCCN)C(=O)O)C(C)C)[C@@H](C)O` [Tyr-Thr-Leu-Thr-Val-Lys, tyrosine-threonine-leucine-threonine-valine-lysine] (H-YTLTVK-OH), the “transport of cargo by COSAN 2 (in words)” value in data set [1] is given as “not transported”.

With `O=C(O)CCCc1ccc2ccc3cccc4ccc1c2c34` [PyBu, pyrenebutyrate], the “Ea (activator efficiency = Ymax (pEC50)/f, f = 20.6)” value in data set [2] came out at 4.8.

Take `NCCCC[C@H](NC(=O)[C@H](CCCCN)NC(=O)[C@H](CCCCN)NC(=O)[C@H](CCCCN)NC(=O)[C@H](CCCCN)NC(=O)[C@H](CCCCN)NC(=O)[C@H](CCCCN)NC(=O)[C@@H](N)Cc1c[nH]c2ccccc12)C(=O)O` [Trp-Lys7, tryptophan-heptalysine] (H-WKKKKKKK-OH): the “transport of cargo by COSAN 2 (in words)” value in data set [1] is “efficient transport”.

Regarding protamine, the “Et (transport efficiency = Ymax (pEC50)/f, f = 41.8)” value in data set [1] is 9.0.

As for `NCCCC[C@H](NC(=O)[C@H](CCCCN)NC(=O)[C@H](CCCCN)NC(=O)[C@@H](N)Cc1c[nH]c2ccccc12)C(=O)O` [Trp-(Lys)3, tryptophan-trilysine] (H-WKKK-OH), the “transport of cargo by COSAN 2 (in words)” value in data set [1] is recorded as “not transported”.

As for polylysine, in data set [1], the “Et (transport efficiency = Ymax (pEC50)/f, f = 41.8)” value is 10.0.

On to phalloidin, for which, in data set [1], the “transport of cargo by COSAN 2 (in words)” value is recorded as “not transported”.

As to `N[C@@H](Cc1c[nH]c2ccccc12)C(=O)NCC(=O)NCC(=O)NCC(=O)NCC(=O)NCC(=O)NCC(=O)O` [Trp-Gly6, tryptophan-hexaglysine] (H-WGGGGGG-OH), the “transport of cargo by COSAN 2 (in words)” value in data set [1] is “not transported”.
